Source: ChEMBL document CHEMBL1145796, “Neuromuscular blocking activity and therapeutic potential of mixed-tetrahydroisoquinolinium halofumarates and halosuccinates in rhesus monkeys” (2003)

Columns and labels:
Assay type in all cases: functional, Cercopithecidae
[1] = Time from injection to 95% recovery of the twitch response at the ED95 dose in male Rhesus monkey.
Procedure, shortened: (§1)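 Anesthetized, ventilated male rhesus monkeys received sequential iv bolus doses with extensor digitorum twitch recorded. Onset is injection to peak twitch inhibition. Duration is injection to 95% twitch recovery. Values at the ED95 were read from plots of onset or duration vs dose. Means ± SE across animals.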

[2] = Dose required for 95% suppression of the twitch response at the extensor digitorum in male Rhesus monkey.
Procedure, shortened: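 Adult male rhesus monkeys (8–15 kg) under ketamine (5 mg/kg i.m.) and pentobarbital (2–5 mg/kg iv) induction, then N2O 60%/O2 40%/halothane 0.5–1%, ventilated, core temperature 37–38 °C. Twitch of extensor digitorum was recorded after ≥20 min stable baseline. Sequential iv bolus doses from 0.03 to 6.4 mg/kg. Per-animal ED95 came from log-probability regression of dose vs % block. Other lines give the single dose tested with its % block.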

[3] = Time from injection to peak inhibition of twitch response at the ED95 dose in male Rhesus monkey.; procedure, shortened: as §1
[4] = Selectivity index is changes in heart rate(cv dose) to the suppression of twitch response (ED95) in male Rhesus monkey
Procedure, shortened: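 Same anesthetized male rhesus preparation, with blood pressure, heart rate and EKG recorded alongside twitch during sequential iv doses up to 6.4 mg/kg. Cardiovascular threshold dose is the dose giving ≥10% change in heart rate or mean arterial pressure. Index = mean threshold dose / mean ED95 (extensor digitorum).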

[5] = Cercopithecidae, read-out: ED95

SMILES	Duration [1]	ED95 [2, 5]	Onset [3]	Selectivity index [4]	ED95 [2]
COc1cc2c(cc1OC)[C@H](c1cc(OC)c(OC)c(OC)c1)[N@@+](C)(CCCOC(=O)C(F)(F)CC(=O)OCCC[N@+]1(C)CCc3cc(OC)c(OC)cc3[C@H]1Cc1cc(OC)c(OC)c(OC)c1)CC2.[Cl-].[Cl-]	4.9 min	0.39 mg/kg	26 s	–	–
COc1cc2c(cc1OC)[C@H](c1cc(OC)c(OC)c(OC)c1)[N@@+](C)(CCCOC(=O)CCCCCCCCC(=O)OCCC[N@+]1(C)CCc3cc(OC)c(OC)cc3[C@H]1Cc1cc(OC)c(OC)c(OC)c1)CC2.[Cl-].[Cl-]	13.5 min	0.2 mg/kg	110 s	–	–
COc1cc2c(cc1OC)[C@H](c1cc(OC)c(OC)c(OC)c1)[N@@+](C)(CCCOC(=O)CCCCCCC(=O)OCCC[N@+]1(C)CCc3cc(OC)c(OC)cc3[C@H]1Cc1cc(OC)c(OC)c(OC)c1)CC2.[Cl-].[Cl-]	10.9 min	0.067 mg/kg	117 s	12	–
COc1cc2c(cc1OC)C(c1cc(OC)c(OC)c(OC)c1)[N@+](C)(CCCOC(=O)/C(Cl)=C/C(=O)OCCC[N@+]1(C)CCc3cc(OC)c(OC)cc3[C@H]1c1cc(OC)c(OC)c(OC)c1)CC2.[Cl-].[Cl-] (some centres not stated)	5.1 min	1.79 mg/kg	46 s	3.6	–
COc1cc2c(cc1OC)C(c1cc(OC)c(OC)c(OC)c1)[N@+](C)(CCCOC(=O)/C=C/C(=O)OCCC[N@+]1(C)CCc3cc(OC)c(OC)cc3[C@H]1c1cc(OC)c(OC)c(OC)c1)CC2.[Cl-].[Cl-] (some centres not stated)	25.5 min	1.55 mg/kg	114 s	0.65	–
COc1cc2c(cc1OC)C(Cc1cc(OC)c(OC)c(OC)c1)[N@+](C)(CCCOC(=O)/C(Cl)=C/C(=O)OCCC[N@+]1(C)CCc3cc(OC)c(OC)cc3[C@H]1Cc1cc(OC)c(OC)c(OC)c1)CC2.[Cl-].[Cl-] (some centres not stated)	7.1 min	0.079 mg/kg	96 s	20	–
COc1cc2c(cc1OC)[C@H](c1ccc(F)c(F)c1)[N@@+](C)(CCCOC(=O)/C=C(\Cl)C(=O)OCCC[N@+]1(C)CCc3cc(OC)c(OC)cc3[C@H]1Cc1cc(OC)c(OC)c(OC)c1)CC2.[Cl-].[Cl-]	4.7 min	0.09 mg/kg	72 s	18	–
COc1cc2c(cc1OC)[C@H](c1cc(OC)c(OC)c(OC)c1)[N@@+](C)(CCCOC(=O)/C=C(\Cl)C(=O)OCCC[N@+]1(C)CCc3cc(OC)c(OC)cc3[C@H]1Cc1cc(OC)c(OC)c(OC)c1)CC2.[Cl-].[Cl-] (stereo in doubt; 24a/24b) [GANTACURIUM CHLORIDE]	–	–	–	27	0.163 mg/kg
COc1cc2c(cc1OC)[C@H](c1cc(OC)c(OC)c(OC)c1)[N@@+](C)(CCCOC(=O)/C=C(\Cl)C(=O)OCCC[N@@+]1(C)CCc3cc(OC)c(OC)cc3[C@@H]1c1cc(OC)c(OC)c(OC)c1)CC2.[Cl-].[Cl-]	–	–	–	1.5	–
COc1cc2c(cc1OC)[C@H](c1cc(OC)c(OC)c(OC)c1)[N@@+](C)(CCCOC(=O)CCCCCCCC(=O)OCCC[N@+]1(C)CCc3cc(OC)c(OC)cc3[C@H]1Cc1cc(OC)c(OC)c(OC)c1)CC2.[Cl-].[Cl-]	9.7 min	0.17 mg/kg	79 s	19	–
COc1cc2c(cc1OC)[C@H](c1cc(OC)c(OC)c(OC)c1)[N@@+](C)(CCCOC(=O)/C=C(\F)C(=O)OCCC[N@+]1(C)CCc3cc(OC)c(OC)c(OC)c3[C@H]1Cc1cc(OC)c(OC)c(OC)c1)CC2.[Cl-].[Cl-]	10 min	0.077 mg/kg	85 s	21	–
COc1cc2c(cc1OC)[C@H](c1cc(OC)c(OC)c(OC)c1)N(CCCOC(=O)/C=C(\Cl)C(=O)OCCC[N@+]1(C)CCc3cc(OC)c(OC)cc3[C@H]1Cc1cc(OC)c(OC)c(OC)c1)CC2.Cl.[Cl-]	5.4 min	0.87 mg/kg	38 s	–	–
COc1cc2c(cc1OC)[C@H](c1cc(OC)c(OC)c(OC)c1)[N@@+](C)(CCCOC(=O)CCCCC(=O)OCCC[N@+]1(C)CCc3cc(OC)c(OC)cc3[C@H]1Cc1cc(OC)c(OC)c(OC)c1)CC2.[Cl-].[Cl-]	13 min	0.136 mg/kg	75 s	–	–
COc1cc2c(cc1OC)[C@H](c1cc(OC)c(OC)c(OC)c1)[N@@+](C)(CCCOC(=O)/C=C(\Cl)C(=O)OCCC[N@+]1(C)CCc3cc(OC)c(OC)cc3[C@H]1Cc1cc(OC)c(OC)c(OC)c1)CC2.[Cl-].[Cl-] (stereo in doubt; 24a) [GANTACURIUM CHLORIDE]	–	–	–	57	0.063 mg/kg
COc1cc2c(cc1OC)[C@@H](Cc1cc(OC)c(OC)c(OC)c1)[N+](C)(CCCOC(=O)CC/C=C/CCC(=O)OCCC[N+]1(C)CCc3cc(OC)c(OC)cc3[C@H]1Cc1cc(OC)c(OC)c(OC)c1)CC2.[Cl-].[Cl-] (some centres not stated) [MIVACURIUM CHLORIDE]	–	–	–	24	–
COc1cc2c(cc1OC)[C@H](c1cc(OC)c(OC)c(OC)c1)[N@@+](C)(CCCOC(=O)CCC(F)(F)C(=O)OCCC[N@+]1(C)CCc3cc(OC)c(OC)cc3[C@H]1Cc1cc(OC)c(OC)c(OC)c1)CC2.[Cl-].[Cl-]	5.7 min	0.22 mg/kg	48 s	–	–
COc1cc2c(cc1OC)[C@@H](Cc1cc(OC)c(OC)c(OC)c1)[N@+](C)(CCCOC(=O)/C(Cl)=C/C(=O)OCCC[N@+]13CCc4cc(OC)c(OC)cc4[C@H]1c1cc(OC)c(OC)cc1CC3)CC2.[Cl-].[Cl-]	5.2 min	0.078 mg/kg	94 s	5	–
COc1cc(CC2c3cc4c(cc3CC[N@@+]2(C)CCCOC(=O)/C(Cl)=C/C(=O)OCCC[N@+]2(C)CCc3cc5c(cc3[C@H]2Cc2cc(OC)c(OC)c(OC)c2)OCO5)OCO4)cc(OC)c1OC.[Cl-].[Cl-] (some centres not stated)	2.4 min	0.62 mg/kg	27 s	1.3	–
COc1cc2c(cc1OC)[C@@H](c1cc(OC)c(OC)c(OC)c1)[N@+](C)(CCCOC(=O)/C=C(\Cl)C(=O)OCCC[N@+]1(C)CCc3cc(OC)c(OC)c(OC)c3[C@H]1Cc1cc(OC)c(OC)c(OC)c1)CC2	10 min	0.067 mg/kg	57 s	24	–
COc1cc2c(cc1OC)[C@H](c1cc(OC)c(OC)c(OC)c1)[N@@+](C)(CCCOC(=O)CC(F)(F)C(=O)OCCC[N@+]1(C)CCc3cc(OC)c(OC)c(OC)c3[C@H]1Cc1cc(OC)c(OC)c(OC)c1)CC2.[Cl-].[Cl-]	14 min	0.04 mg/kg	217 s	60	–
COc1cc2c(cc1OC)[C@H](c1cc(OC)c(OC)c(OC)c1)[N@@+](C)(CCCOC(=O)/C=C(\Cl)C(=O)OCCC[N@+]13CCc4cc(OC)c(OC)c(OC)c4[C@H]1Cc1cc(OC)c(OC)c(OC)c1C3)CC2.[Cl-].[Cl-]	4.5 min	0.8 mg/kg	28 s	–	–
COc1ccc([C@@H]2c3cc(OC)c(OC)cc3CC[N@@+]2(C)CCCOC(=O)CC(F)(F)C(=O)OCCC[N@+]2(C)CCc3cc(OC)c(OC)cc3[C@H]2Cc2cc(OC)c(OC)c(OC)c2)cc1OC.[Cl-].[Cl-]	3.9 min	0.06 mg/kg	55 s	–	–
COc1cc2c(cc1OC)[C@@H](c1cc(OC)c(OC)c(OC)c1)[N@+](C)(CCCOC(=O)/C(Cl)=C/C(=O)OCCC[N@+]1(C)CCc3cc(OC)c(OC)cc3[C@H]1Cc1cc(OC)c(OC)c(OC)c1)CC2.[Cl-].[Cl-]	3.7 min	–	–	–	–
